Screening results (PubChem BioAssay)
Hits are enriched below; roughly 4.1% of the tested compounds scored in any of these assays.
KCNQ1 block: human KCNQ1 channel inhibition; P51787; CHO-K1 KCNQ1, FluxOR thallium flux fluorescence; hits give high values; B-score at 10 µM; 310,000 tested, 1.3% active; AID 2642;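 active = compounds whose thallium flux B-score, printed positive for inhibition, exceeds three library SD while starting fluorescence stays within three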;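 also: channel opened by potassium depolarization with thallium stimulus after 20 min compound exposure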
hERG rescue: compounds protecting human hERG from proarrhythmic drug block; CHO-hERG, FluxOR thallium flux, dofetilide IC70 present; activation (rescue from dofetilide block), less the hit threshold, % at 10 µM; 310,000 tested, 0.51% active; AID 1511;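 active = activation above the mean of controls blocked by dofetilide plus 5 SD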;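 also: thallium influx through hERG after potassium depolarization seen as dye fluorescence rise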
KCNQ1 pot: human KCNQ1 channel potentiation or activation. P51787. CHO-K1 KCNQ1, thallium flux FluxOR fluorescence; hits give high values. B-score at 10 µM. 310,000 tested, 0.35% active. AID 2648;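 active = fluorescence ratio B-score, a plate-corrected score, at least three library SD, with initial intensity B-score within 5 SD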
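System: Stable KCNQ1 CHO-K1 line | Incubation: 90 min dye loading and 20 min compound exposure, both at room temperature | Measure: Ratio B score | Medium: Assay buffer for compound exposure, DMSO matched across wells | Compound dosing: Single-concentration screen | Probe or stimulus: K+/Tl+ depolarizing stimulus | Measured by: Kinetic FluxOR fluorescence, 10 s baseline plus 110 s post-stimulus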
KCNK9 inh: blocks the human KCNK9 two-pore domain potassium channel; HEK293 KCNK9, FluxOR thallium flux fluorescence; hits give low values; B-score at 10 µM; 310,000 tested, 1.2% active; AID 488922;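 active = ratio B-score over 3 SD below the library mean, with starting fluorescence within 5 SD of its mean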;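 also: negative B-score means less thallium flux so channel inhibition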
Target sequence (Q9NPC2 whole entry, looked up, the tested form may be a part): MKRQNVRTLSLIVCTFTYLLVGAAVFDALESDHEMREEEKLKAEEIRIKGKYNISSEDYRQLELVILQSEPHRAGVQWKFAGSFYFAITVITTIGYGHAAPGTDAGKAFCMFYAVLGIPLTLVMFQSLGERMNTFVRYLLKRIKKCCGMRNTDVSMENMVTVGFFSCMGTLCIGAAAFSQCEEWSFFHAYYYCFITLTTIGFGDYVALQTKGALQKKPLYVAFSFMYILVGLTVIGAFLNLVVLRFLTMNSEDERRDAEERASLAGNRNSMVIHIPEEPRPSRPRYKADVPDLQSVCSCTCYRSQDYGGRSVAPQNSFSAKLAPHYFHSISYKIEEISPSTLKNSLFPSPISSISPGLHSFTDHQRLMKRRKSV
KCNK3 inh: human KCNK3 channel inhibition, primary screen. CHO-KCNK3 thallium flux, FluxOR fluorescence; hits give low values. B-score at 10 µM. 340,000 tested, 0.84% active;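 active = B-score under library mean minus 4 SD, starting fluorescence ratio at most library mean plus 5 SD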;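 also: more negative B-score means stronger inhibition of thallium flux through KCNK3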
KCC2 mod: modulators of human KCC2 chloride dependent transport | 190,000 tested, 2.2% active | B-score of Tl+ flux slope (higher = more flux/activation; lower = inhibition) at 10 µM | Q9H2X9 | KCC2 cells, thallium flux FluoZin-2 fluorescence;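 active = thallium flux slope and its plate-corrected score both differing from the plate sample mean at a set confidence after two filtering rounds, in either direction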;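 also: slope of fluorescence scaled to starting intensity during 10 to 20 s after thallium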
Numbers without * were called inactive; i = inactive; · = no result shown.

SMILES	KCNQ1 block	hERG rescue	KCNQ1 pot	KCNK9 inh	KCNK3 inh	KCC2 mod
CC(=O)C1=C(O)C(CSCc2ccccc2)N(C)C1=O (stereo not given)	·	·	·	·	i	·
Cc1ccc(-c2nc3c(Cl)cc(Cl)cc3c(=O)n2O)cc1	i	55*	105*	i	i	·
Cn1c2c(c(=O)n1-c1ccccc1)CSCC2	i	-5	i	i	i	·
CCN(CC)c1ccc(/C=C(\C#N)c2ccccn2)cc1	6*	-18	i	i	-11*	-0.55
Fc1cc(F)cc(NC(=S)N2CCC(c3ccccc3)C2)c1 (stereo not given)	i	-11	i	i	i	0.095
O=C(Nc1ccc(Br)c2ccccc12)c1ccc2ccccc2c1O	7*	-28	i	i	i	-4.9
CCOC(=O)C[N+](C)(C)CCOC1CC2CCC1(C)C2(C)C (stereo not given)	i	-13	i	i	i	0.022
CCN(CC)S(=O)(=O)c1ccc2[nH]c(=O)cc(C(=O)Nc3cccc(C(C)=O)c3)c2c1	i	22*	i	i	i	-0.031
C/C=C/C1=CC(=O)C[C@H](c2ccc3c(c2)OCO3)C1	·	·	·	·	i	·
CC(=O)C[C@H]1c2cc(C(F)(F)F)ccc2S(=O)(=O)N1Cc1ccccc1	i	-12	9*	i	i	·
COc1cccc(C(C)NC(=O)Nc2cccc(C(F)(F)F)c2)c1 (stereo not given)	i	-7	i	-6.8*	i	-0.36
Cc1ccc(NC(=O)CN2C(=O)S/C(=C\c3cccn3-c3cccc(C(=O)O)c3)C2=O)c(C)c1	i	5.4*	i	i	i	-2
CCN(CC)CCNC(Cc1ccccc1)c1cccc(OC)c1 (stereo not given)	·	·	·	·	i	·
O=C(CCN1C(=O)/C(=C/c2ccccc2Cl)SC1=S)NC1C=CS(=O)(=O)C1 (stereo not given)	i	-7	i	i	i	·
CCOC(=O)c1[nH]c2ccccc2c1NC(=O)C1CCCCC1	i	4.8*	i	i	i	0.48
O=C(N/N=C1\CCc2ccccc21)c1ccccc1O	i	-4	i	i	i	0.84
COc1ccc(NC(=O)CCNS(=O)(=O)c2cccc3nonc23)cc1	i	-8	i	i	i	·
Cc1cc(C(=O)Cn2nnc(-c3ccc(Cl)cc3)n2)c(C)n1CC1CCCO1 (stereo not given)	i	-3	i	i	i	0.92
Cn1ncc(N=Cc2c(O)ccc3ccccc23)c1C(=O)Nc1cccc(Cl)c1	i	-9	i	-7.4*	i	0.37
CCOC(=O)c1ccc(NC(=O)Cn2nnc(-c3ccccc3)n2)cc1	i	14*	i	i	i	·
CN1CCN(CCCN2c3ccccc3Sc3ccc(C(F)(F)F)cc32)CC1	6*	-23	i	i	i	0.29
Cc1ccc2oc(-c3cccc(NC(=S)NC(=O)c4cccs4)c3)nc2c1	i	-6	i	i	i	7.7*
C(=C\c1ccccc1)/CSc1nnc(-c2ccncc2)n1Cc1ccco1	i	-8	i	i	i	-5*
O=c1cc[nH]c2c1ccc1cccnc12	i	-9	i	i	i	·
CCOCCOCN(C#N)c1nc(OC)nc(N(C)C)n1	i	49*	i	i	i	-0.88
SMILES	KCNQ1 block	hERG rescue	KCNQ1 pot	KCNK9 inh	KCNK3 inh	KCC2 mod
O=C1N(Cc2cccc(Cl)c2)C[C@@H]2C[C@@H](c3cccc4cccnc34)N3CCC[C@@]123	i	-8	i	i	i	-1
CCOC(=O)c1c(NC(=O)CN2CCN(C(=O)c3ccco3)CC2)sc2c1CCCC2	i	29*	14*	i	i	-1.3
CCCCn1nc(C(=O)N(C)C2CCCCC2)c2ccccc2c1=O	·	·	·	·	i	·
Cc1ccc(-n2cc(-c3ccccc3)c3c(N4CCN(C)CC4)ncnc32)cc1	i	-18	i	i	i	-0.17
CC(=O)C1CCC2C3CC=C4CC(SC(=N)N)CCC4(C)C3CCC12C (stereo not given)	·	·	·	·	-9.2*	·
CNC[C@@H](Cc1ccccc1)NC[C@@H](CC1CCCCC1)NCCCc1ccccc1	7*	-25	i	-8.1*	i	·
COc1ccc(C(F)(F)F)cc1N/C=C/c1nnnn1-c1ccc(C)cc1	i	-12	i	-6.7*	i	0.24
CCOc1cc(NC(=O)C2CC2)c(OCC)cc1NC(=O)c1cc(OC)c(OC)c(OC)c1	i	-10	i	i	i	·
CCOC(=O)C1=C(Cc2ccc(Cl)cc2)C(=O)c2ccccc2C1=O	10*	-8	i	i	i	·
CC(=O)C1=C(C)NC(SCC(=O)c2ccc(F)cc2)=C(C#N)C1c1ccco1 (stereo not given)	i	-8	i	i	i	·
COc1ccc(CSc2ccc(-c3nc4ccccn4c3NCc3ccccc3)cc2OC)cc1	6*	-7	i	i	i	·
Cn1ncc(Cl)c1C(=O)NNC(=O)Nc1cccc2ccccc12	i	-13	i	i	i	·
CCN=c1scc(-c2ccccc2)n1/N=C/c1ccccn1	i	-12	i	i	i	-3.8*
COc1cc(S(=O)(=O)Nc2ccc(C)cc2)ccc1N=Cc1c(C)c(C#N)c(=O)n(C)c1O	i	-6	i	i	i	-0.68
CCc1c(C)sc(NC(=O)c2cccs2)c1C(=O)OC(C)C	i	-10	i	-6.6*	i	·
COc1ccc(NC(=O)CN(C)S(=O)(=O)c2ccc(Cl)cc2)cn1	·	·	·	·	i	·
CCn1c(=O)c(C(C)=O)nc2ccccc21	i	-5	i	i	i	0.44
Cc1ccc(NC(=O)c2cnccn2)cc1S(=O)(=O)N1CCCCCC1	·	·	·	·	i	·
COc1ccc(-c2cc3ccccc3oc2=O)cc1NC(=O)c1ccc(Br)o1	i	-1	i	i	i	-1.7
CCOC(=O)C1=C(C)N=C2SCCC(=O)N2C1c1cc(Br)ccc1OC (stereo not given)	i	-5	i	i	i	-0.31
COc1ccc(C)cc1NC(=S)NNC(=O)c1c(Br)cnn1C	i	7.0*	i	i	i	-1.5
O=c1c(Cl)c(Cl)cnn1Cc1nnc(-c2ccccc2Br)o1	i	-14	27*	i	i	-1.4
O=C(N/N=C\c1ccc(-c2ccccc2[N+](=O)[O-])o1)C1COc2cc3ccccc3cc2O1 (stereo not given)	i	-8	i	i	i	-0.13
Cc1ccc(C(C)C)c(OCCN(C)C)c1	i	6.6*	i	i	i	·
COCCn1c(SCC(=O)Nc2cc(C(C)(C)C)nn2-c2ccccc2)nc2ccccc2c1=O	i	-6	i	i	i	0.88
O=C(Nc1ccc2c(c1)CN(Cc1ccccc1O)CC2)C1CCCO1 (stereo not given)	i	-5	i	i	i	·
O=C(NCCCN1CCOCC1)NC12CC3CC(CC(C3)C1)C2	6*	-7	i	i	i	-0.69
